From paper PMC4646787 (Science Advances, 2015)
Non-standard residues stand in square brackets, D forms with d. Residues, ends and D or L forms follow the SMILES beside them. sY = N[C@@H](Cc1ccc(OS(=O)(=O)O)cc1)C(=O)O

What was measured:
XA21 [1] = target: T1, XA21 (Oryza sativa subsp. indica, UniProt Q1MX30); test: ROS production; type: cell-based, rice (Oryza sativa ssp. japonica)
T1 sequence (Q1MX30 24-1025): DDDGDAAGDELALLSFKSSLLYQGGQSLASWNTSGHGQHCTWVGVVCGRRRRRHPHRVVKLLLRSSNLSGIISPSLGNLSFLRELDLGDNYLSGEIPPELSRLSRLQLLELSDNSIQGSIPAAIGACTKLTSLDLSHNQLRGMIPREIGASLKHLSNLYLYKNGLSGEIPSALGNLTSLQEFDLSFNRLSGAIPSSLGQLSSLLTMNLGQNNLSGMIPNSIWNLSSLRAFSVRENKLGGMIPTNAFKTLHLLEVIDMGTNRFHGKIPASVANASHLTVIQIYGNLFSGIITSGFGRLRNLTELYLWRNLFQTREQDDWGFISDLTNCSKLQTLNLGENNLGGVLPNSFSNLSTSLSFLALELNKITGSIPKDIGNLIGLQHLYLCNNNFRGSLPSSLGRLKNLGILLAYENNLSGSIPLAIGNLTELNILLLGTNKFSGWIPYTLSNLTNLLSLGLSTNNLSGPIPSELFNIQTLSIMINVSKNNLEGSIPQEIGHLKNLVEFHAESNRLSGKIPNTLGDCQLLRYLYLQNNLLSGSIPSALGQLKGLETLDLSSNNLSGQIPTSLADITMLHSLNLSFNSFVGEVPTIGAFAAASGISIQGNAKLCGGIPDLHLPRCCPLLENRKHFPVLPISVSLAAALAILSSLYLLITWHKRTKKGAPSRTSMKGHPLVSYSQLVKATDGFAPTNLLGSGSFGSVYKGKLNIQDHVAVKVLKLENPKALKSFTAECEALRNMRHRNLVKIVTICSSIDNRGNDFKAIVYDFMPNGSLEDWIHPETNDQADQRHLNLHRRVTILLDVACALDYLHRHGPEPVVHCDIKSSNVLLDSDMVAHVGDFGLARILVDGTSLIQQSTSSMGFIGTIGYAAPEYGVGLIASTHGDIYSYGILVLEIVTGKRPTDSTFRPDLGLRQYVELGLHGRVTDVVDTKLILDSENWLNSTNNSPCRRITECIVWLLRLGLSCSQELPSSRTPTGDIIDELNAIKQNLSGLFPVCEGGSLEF
In short: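 Leaves of 4- to 6-week-old hydroponic Kitaake and Ubi::XA21 plants were cut along the midvein into 1–1.5 mm pieces and floated overnight on autoclaved ddH2O. Two pieces per well went into L-012 plus horseradish peroxidase (0.5 to 2 mg/ml), with peptide or mock (ddH2O or peptide buffer). Chemiluminescence was read for 3 h at 0.5 s per reading, n = 6. EC50 was the half-maximal total 3-h ROS over a peptide concentration series.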

XA21 [2] = target: T1, XA21; test: Ethylene production in Ubi::XA21 rice leaves; type: cell-based, rice (Oryza sativa ssp. japonica); conditions: 1 μM peptide, 4 hours, gas chromatography, n = 3, Fig. 3C
In short: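 Ubi::XA21 Kitaake plants (3–4 weeks, hydroponic) were used. Leaves were cut into ~0.3 to 0.5 mm strips and floated on water overnight at room temperature. Strips were then incubated with water or peptide (1 μM) in sealed tubes. Ethylene accumulated in the headspace over 4 h was measured by gas chromatography.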

EC50 (XA21 [1]) | Ethylene production, result in words (XA21 [2]) | Compound
~30 nM |  | CC(C)C[C@H](N)C(=O)N[C@@H](Cc1c[nH]c2ccccc12)C(=O)N[C@@H](CCCCN)C(=O)N[C@@H](Cc1c[nH]cn1)C(=O)N[C@H](C(=O)NCC(=O)NCC(=O)NCC(=O)N[C@@H](CC(=O)O)C(=O)N[C@@H](Cc1ccc(OS(=O)(=O)O)cc1)C(=O)N1CCC[C@H]1C(=O)N1CCC[C@H]1C(=O)N1CCC[C@H]1C(=O)NCC(=O)N[C@@H](C)C(=O)N[C@@H](CC(N)=O)C(=O)N1CCC[C@H]1C(=O)N[C@@H](CCCCN)C(=O)N[C@@H](Cc1c[nH]cn1)C(=O)N[C@@H](CC(=O)O)C(=O)N1CCC[C@H]1C(=O)N1CCC[C@H]1C(=O)N1CCC[C@H]1C(=O)N[C@@H](CCCNC(=N)N)C(=O)O)C(C)C [RaxX24-sY] (H-LWKHVGGGD[sY]PPPGANPKHDPPPR-OH; N-terminus and C-terminus assumed)
 | but not RaxX21-Y | HVGGGDYPPPGANPKHDPPPR [RaxX21-Y]
